Experimental findings from ChEMBL document CHEMBL4028904, “Discovery of a Novel Series of Tankyrase Inhibitors by a Hybridization Approach” (J Med Chem, 2017) are described below.

The structures appear in SMILES notation.

The target in series [1] is Protein mono-ADP-ribosyltransferase PARP3 (Homo sapiens, UniProt Q9Y6F1). Kind of series: Inhibition of human PARP3 using NAD+ as substrate by fluorescence assay.
Series [2] can be described thus: Terminal half life in ICR mouse at 5 mg/kg, po measured up to 24 hrs postdose. The format is ADME, organism-based. To be noted: in vivo, read-out: beta t1/2 (converted).
Series [3] concerns the target Poly [ADP-ribose] polymerase 2 (Homo sapiens, UniProt Q9UGN5). Kind of series: Inhibition of human GST-tagged PARP2 (2 to 583 residues) expressed in baculovirus infected Sf9 cell expression system using NAD+ as substrate after 4 hrs by fluorescence assay.
In series [4] the target is Protein mono-ADP-ribosyltransferase PARP4 (Homo sapiens, UniProt Q9UKK3). Kind of series: Inhibition of human PARP4 using NAD+ as substrate by fluorescence assay.
The target in series [5] is Protein mono-ADP-ribosyltransferase PARP14 (Homo sapiens, UniProt Q460N5). Kind of series: Inhibition of human PARP14 using NAD+ as substrate by fluorescence assay.
The target in series [6] is Dual specificity protein kinase CLK2 (Homo sapiens) (UniProt P49760). Kind of series: Inhibition of CLK2 (unknown origin) at 10 uM after 60 mins in presence of [gamma-33P]-ATP by microplate scintillation counting. The essentials:
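A panel of 320 wild-type protein kinases was screened with the compound at 10 μM. Activity is reported as percent inhibition.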

For a further series, the target named is Cytochrome P450 2C9 (Homo sapiens, UniProt P11712). Kind of series: Inhibition of CYP2C9 in human liver microsomes using tolbutamide as substrate after 30 mins by LC-MS/MS analysis. It is filed as ADME. A general note: Microsomes from liver hold many membrane-bound enzymes, among them those of drug oxidation.
A further series has as its system Mus musculus. Kind of series: Clearance in ICR mouse at 5 mg/kg, po measured up to 24 hrs. The format is ADME, organism-based. To be noted: in vivo.
A short description of series [7]: Oral bioavailability in Sprague-Dawley rat at 14 mg/kg measured up to 24 hrs postdose. It is filed as ADME, organism-based. To be noted: in vivo.
Series [8] is described as follows: Cmax in Sprague-Dawley rat at 14 mg/kg, po measured up to 24 hrs postdose. The format is ADME, organism-based. To be noted: in vivo. The arrangement: dose 14 mg/kg, route oral.
The nature of series [9]: Terminal half life in Beagle dog at 7 mg/kg, po measured up to 24 hrs postdose. The format is ADME, organism-based, Canis lupus familiaris. To be noted: in vivo, read-out: beta t1/2 (converted).
Series [10] can be described thus: AUC (0 to t) in Beagle dog at 7 mg/kg, po measured up to 24 hrs postdose. It is filed as ADME, organism-based, Canis lupus familiaris. On the set-up: time < 24 hr, dose 7 mg/kg, route oral. To be noted: in vivo.
A further series has as its system COLO 320DM. Kind of series: Antitumor activity against human COLO320DM cells xenografted in nude Balb/c mouse assessed as tumor growth inhibition at 30 mg/kg, po administered qd for 10 days measured on days 12, 17 and 21 post last dose. It is filed as functional. To be noted: 240 h, read-out: TGI. The method, boiled down: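 Tumor-bearing mice were randomized 2 days after inoculation into four groups: vehicle (1% starch, n = 4) and 15, 30 or 60 mg/kg (n = 5 each). Dosing was oral, once daily, for 10 days. Tumor size was measured by caliper on days 12, 17 and 21. Values are tumor volume reduction relative to vehicle-treated controls.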

The test system of the next series is P388. Kind of series: Antitumor activity against mouse P388 cells allografted in immunocompetent BDF1 mouse assessed as tumor growth inhibition at 30 mg/kg, po administered qd for 10 days measured on day 12 post last dose. The format is functional. To be noted: read-out: TGI. The essentials:
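Immunocompetent BDF1 (DBA2 × C57Bl6j) mice were implanted with p388 cells and randomized after 2 days into vehicle (1% starch, n = 6) and two treatment groups (n = 5 each). Dosing was oral, once daily, for 10 days. Tumor size was measured by caliper at the end. Values are tumor size reduction relative to vehicle control.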

Chain of Protein mono-ADP-ribosyltransferase PARP4 (Q9UKK3 whole entry): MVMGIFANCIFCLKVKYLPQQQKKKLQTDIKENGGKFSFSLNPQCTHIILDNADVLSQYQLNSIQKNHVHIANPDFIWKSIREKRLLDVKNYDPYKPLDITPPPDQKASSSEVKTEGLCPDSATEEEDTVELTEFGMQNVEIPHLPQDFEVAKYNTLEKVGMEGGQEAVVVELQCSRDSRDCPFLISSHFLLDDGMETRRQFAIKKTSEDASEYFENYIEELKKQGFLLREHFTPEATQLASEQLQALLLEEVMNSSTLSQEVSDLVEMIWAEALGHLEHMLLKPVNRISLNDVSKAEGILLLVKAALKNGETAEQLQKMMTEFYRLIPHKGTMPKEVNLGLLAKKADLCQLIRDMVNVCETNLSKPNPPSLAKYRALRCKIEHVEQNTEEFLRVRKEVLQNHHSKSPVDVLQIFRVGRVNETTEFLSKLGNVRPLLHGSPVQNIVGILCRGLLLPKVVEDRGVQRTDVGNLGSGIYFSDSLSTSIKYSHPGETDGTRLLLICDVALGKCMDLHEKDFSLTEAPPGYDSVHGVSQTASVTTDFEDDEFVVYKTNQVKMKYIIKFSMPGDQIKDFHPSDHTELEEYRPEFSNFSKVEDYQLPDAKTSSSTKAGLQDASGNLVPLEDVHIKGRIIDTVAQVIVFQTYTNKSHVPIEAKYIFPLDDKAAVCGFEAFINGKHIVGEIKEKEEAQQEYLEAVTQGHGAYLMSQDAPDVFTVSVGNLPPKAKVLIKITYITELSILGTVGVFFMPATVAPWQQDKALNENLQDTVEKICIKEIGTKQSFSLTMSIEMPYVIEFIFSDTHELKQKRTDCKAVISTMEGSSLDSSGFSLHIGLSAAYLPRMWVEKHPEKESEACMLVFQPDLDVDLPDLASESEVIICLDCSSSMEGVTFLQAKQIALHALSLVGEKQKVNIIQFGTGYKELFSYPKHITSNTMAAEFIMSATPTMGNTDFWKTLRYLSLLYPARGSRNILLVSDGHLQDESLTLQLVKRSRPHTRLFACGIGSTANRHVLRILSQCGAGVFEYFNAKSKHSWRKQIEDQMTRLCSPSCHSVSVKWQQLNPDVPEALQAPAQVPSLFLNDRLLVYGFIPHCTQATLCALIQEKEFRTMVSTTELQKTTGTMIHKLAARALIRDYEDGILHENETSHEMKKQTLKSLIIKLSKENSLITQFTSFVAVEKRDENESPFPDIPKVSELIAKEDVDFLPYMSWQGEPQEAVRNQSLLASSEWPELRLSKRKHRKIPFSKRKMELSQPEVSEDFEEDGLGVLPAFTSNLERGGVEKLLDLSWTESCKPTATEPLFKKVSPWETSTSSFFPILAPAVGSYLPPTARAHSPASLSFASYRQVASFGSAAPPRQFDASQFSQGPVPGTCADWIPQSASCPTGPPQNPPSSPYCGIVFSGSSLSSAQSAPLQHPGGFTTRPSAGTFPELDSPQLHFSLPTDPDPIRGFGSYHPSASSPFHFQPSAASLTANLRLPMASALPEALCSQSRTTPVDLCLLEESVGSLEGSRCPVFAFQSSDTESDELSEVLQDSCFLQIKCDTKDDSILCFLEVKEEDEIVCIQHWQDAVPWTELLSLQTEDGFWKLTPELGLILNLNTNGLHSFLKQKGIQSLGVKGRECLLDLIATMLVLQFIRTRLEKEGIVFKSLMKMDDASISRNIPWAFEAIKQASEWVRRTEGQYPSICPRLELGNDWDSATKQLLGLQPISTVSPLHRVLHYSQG
Chain of Protein mono-ADP-ribosyltransferase PARP14 (Q460N5 whole entry): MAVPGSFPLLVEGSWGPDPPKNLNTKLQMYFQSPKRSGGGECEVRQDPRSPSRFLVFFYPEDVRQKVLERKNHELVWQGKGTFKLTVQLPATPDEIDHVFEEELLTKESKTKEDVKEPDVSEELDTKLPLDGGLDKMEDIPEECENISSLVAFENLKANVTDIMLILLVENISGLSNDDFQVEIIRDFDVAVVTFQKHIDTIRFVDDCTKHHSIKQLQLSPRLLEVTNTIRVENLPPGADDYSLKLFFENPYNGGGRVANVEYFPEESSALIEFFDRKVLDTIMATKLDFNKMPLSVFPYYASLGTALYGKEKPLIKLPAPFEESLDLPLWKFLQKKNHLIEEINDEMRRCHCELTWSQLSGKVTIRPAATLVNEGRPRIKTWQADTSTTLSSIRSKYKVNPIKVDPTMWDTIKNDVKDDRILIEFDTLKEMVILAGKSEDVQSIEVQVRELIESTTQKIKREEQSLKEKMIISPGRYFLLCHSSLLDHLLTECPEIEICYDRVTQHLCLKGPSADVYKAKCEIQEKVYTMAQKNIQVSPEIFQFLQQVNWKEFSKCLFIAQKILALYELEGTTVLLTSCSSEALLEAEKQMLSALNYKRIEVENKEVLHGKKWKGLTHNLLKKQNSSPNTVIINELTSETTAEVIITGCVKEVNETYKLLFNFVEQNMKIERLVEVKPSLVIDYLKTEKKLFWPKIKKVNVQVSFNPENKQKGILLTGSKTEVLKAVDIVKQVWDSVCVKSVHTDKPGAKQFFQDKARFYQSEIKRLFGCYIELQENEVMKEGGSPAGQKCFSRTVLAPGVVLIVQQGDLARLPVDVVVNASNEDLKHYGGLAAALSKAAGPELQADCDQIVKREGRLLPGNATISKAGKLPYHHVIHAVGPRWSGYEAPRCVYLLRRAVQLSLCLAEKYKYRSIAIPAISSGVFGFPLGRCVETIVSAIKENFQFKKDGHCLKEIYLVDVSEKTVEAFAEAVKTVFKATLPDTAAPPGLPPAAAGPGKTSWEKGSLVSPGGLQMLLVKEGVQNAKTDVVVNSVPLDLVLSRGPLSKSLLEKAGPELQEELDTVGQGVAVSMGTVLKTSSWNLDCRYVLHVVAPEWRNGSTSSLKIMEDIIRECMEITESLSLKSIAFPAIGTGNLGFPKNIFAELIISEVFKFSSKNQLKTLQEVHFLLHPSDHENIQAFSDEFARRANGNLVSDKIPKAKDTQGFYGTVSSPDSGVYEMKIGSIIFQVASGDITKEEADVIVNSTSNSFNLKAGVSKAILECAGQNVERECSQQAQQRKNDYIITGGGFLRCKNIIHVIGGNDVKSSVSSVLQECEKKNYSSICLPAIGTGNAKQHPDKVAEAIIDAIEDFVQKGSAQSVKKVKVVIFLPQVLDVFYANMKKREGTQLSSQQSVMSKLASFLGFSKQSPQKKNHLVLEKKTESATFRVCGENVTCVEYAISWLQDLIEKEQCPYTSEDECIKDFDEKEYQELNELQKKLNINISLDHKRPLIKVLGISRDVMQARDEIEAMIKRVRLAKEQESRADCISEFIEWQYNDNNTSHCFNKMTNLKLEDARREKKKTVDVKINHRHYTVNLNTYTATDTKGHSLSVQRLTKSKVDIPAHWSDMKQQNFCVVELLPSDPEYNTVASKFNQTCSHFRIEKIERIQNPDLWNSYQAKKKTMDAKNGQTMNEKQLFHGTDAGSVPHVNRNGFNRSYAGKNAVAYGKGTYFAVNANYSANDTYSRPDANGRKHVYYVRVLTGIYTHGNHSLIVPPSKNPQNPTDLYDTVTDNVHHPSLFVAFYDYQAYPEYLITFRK
Chain of Cytochrome P450 2C9 (P11712 whole entry): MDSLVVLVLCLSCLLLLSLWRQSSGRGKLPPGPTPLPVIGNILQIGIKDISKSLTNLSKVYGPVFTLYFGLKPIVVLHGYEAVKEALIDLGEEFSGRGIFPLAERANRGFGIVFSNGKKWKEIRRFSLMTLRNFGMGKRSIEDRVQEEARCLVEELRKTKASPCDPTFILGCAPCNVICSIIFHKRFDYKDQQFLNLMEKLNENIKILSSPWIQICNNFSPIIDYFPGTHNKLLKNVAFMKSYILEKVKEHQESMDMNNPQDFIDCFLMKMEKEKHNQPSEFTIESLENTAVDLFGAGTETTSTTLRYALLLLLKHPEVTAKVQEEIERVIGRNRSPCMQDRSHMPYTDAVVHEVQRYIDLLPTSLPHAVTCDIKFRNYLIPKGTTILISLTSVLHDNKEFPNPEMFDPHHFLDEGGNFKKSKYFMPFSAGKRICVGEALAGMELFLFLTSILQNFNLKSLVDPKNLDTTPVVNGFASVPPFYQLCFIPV
Chain of Dual specificity protein kinase CLK2 (Homo sapiens) (P49760 whole entry, looked up): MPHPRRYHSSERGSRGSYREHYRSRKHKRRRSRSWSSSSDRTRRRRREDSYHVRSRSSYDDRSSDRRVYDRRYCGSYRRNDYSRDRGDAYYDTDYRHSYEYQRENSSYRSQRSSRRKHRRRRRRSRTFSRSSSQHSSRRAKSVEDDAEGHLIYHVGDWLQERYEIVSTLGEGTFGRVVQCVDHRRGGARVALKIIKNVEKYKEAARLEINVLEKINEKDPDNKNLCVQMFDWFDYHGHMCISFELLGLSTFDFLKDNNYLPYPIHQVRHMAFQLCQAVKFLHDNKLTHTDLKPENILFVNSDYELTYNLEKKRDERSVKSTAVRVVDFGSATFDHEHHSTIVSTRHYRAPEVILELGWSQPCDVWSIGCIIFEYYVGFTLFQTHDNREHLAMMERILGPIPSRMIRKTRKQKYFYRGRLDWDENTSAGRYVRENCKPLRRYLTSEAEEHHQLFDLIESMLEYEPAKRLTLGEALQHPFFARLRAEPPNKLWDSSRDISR
Chain of Protein mono-ADP-ribosyltransferase PARP3 (Q9Y6F1 whole entry): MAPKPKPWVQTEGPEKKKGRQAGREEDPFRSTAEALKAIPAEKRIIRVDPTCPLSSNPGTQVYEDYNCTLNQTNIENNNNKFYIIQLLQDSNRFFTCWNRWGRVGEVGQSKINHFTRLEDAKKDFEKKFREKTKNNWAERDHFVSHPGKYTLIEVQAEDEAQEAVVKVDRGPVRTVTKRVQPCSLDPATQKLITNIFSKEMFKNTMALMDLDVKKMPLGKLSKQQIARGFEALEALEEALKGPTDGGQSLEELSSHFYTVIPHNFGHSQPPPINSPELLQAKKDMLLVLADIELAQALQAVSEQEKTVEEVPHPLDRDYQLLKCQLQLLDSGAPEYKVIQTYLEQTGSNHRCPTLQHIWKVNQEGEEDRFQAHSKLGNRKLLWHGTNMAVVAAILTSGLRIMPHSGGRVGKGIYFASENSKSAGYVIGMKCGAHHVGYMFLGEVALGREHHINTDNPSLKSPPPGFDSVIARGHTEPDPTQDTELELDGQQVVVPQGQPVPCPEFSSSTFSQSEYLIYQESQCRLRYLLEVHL

A word on the IC50: it is the concentration that inhibits the measured activity by half. Read a high IC50 as a need for much substance. As a reminder, the inhibition is the relative decrease from the control value, in per cent. In general, bioavailability refers to the share of a dose that reaches the circulation, judged against a reference dose that is usually intravenous. A low value points to poor availability. A word on the Cmax: it is the highest concentration seen after dosing. The AUC(0-t) is exposure summed from dosing to a finite time, without extrapolation to infinity. Read a low AUC(0-t) as low exposure. Regarding `N#Cc1ccc2c(c1)[nH]c(=O)n2[C@H]1C[C@H](c2nnc(-c3ccncn3)n2-c2ccccc2Cl)C1`, the IC50 is greater than 100 µM in series [1]; greater than 100 µM in series [3]; greater than 100 µM in series [4]; greater than 10 µM in series [5]; 11.9 µM at Cytochrome P450 2C9. The half-life is 1.5 h in series [2] and 4.7 h in series [9]. Further, the inhibition in [6] is 73%. The compound further had a clearance in the series on Mus musculus of 567 mL/min/kg. The bioavailability in series [7] worked out at 35%. In series [8], this compound displayed a Cmax of 843 ng/mL. This compound also returned an AUC(0-t) at 24 h in series [10] of 27100 ng·h/mL. Also, the results for the inhibition in vivo at 30 mg/kg in the series on COLO 320DM and with P388 were 63% and 57%, respectively.
